Data from ChEMBL document CHEMBL4312005, “Optimization of pyrrolizine-based Schiff bases with 4-thiazolidinone motif: Design, synthesis and investigation of cytotoxicity and anti-inflammatory potency” (Eur J Med Chem, 2020).

Legend:
[1] = system: Rattus norvegicus; assay: Antiinflammatory activity against albino rats assessed as inhibition of carrageenan-induced paw edema at 15 mg/kg, po measured after 2 hrs relative to control; assay type: functional
In short: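 Winter carrageenan rat paw oedema model in adult albino rats of both sexes (100-140 g). Compounds given orally before carrageenan injection into the paw. Oedema inhibition % versus untreated control read at 2-4 h post-carrageenan. Significance versus control was tested at P < 0.05, 0.01 and 0.001. Animal work approved by the Umm Al-Qura University pharmacy ethics committee.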

[2] = system: Rattus norvegicus; assay: Antiinflammatory activity against albino rats assessed as inhibition of carrageenan-induced paw edema at 15 mg/kg, po measured after 4 hrs relative to control; assay type: functional
In short: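 Carrageenan rat paw edema (Winter method) in male and female adult albino rats (100-140 g). […] Swelling inhibition expressed as % of control at 2-4 h after carrageenan injection.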

COc1ccc2c(c1)c(CC(=O)O)c(C)n2C(=O)c1ccc(Cl)cc1 [INDOMETHACIN] was tested, and the inhibition in vivo at 15 mg/kg [1] was 32.3% and the inhibition in vivo at 15 mg/kg [2] was 56.4%.
